The record followed here is ChEMBL document CHEMBL4261556, “Design, Synthesis and Structure-Activity Relationships of (±)-Isochaihulactone Derivatives” (Medchemcomm, 2017).

The subject of one test is KB. The test is described as follows: Antiproliferative activity against human KB cells after 72 hrs by SRB assay. It counts as functional, cell-based. Put shortly: (§1)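 Cells grown in RPMI-1640 with 2 mM L-glutamine, 25 mM HEPES, 10% FBS, penicillin/streptomycin and amphotericin B. KB-VIN maintained with 100 nM vincristine. Freshly trypsinized cells seeded at 4000–7500 per well, depending on doubling time, together with compounds for 72 h. Fixed in 10% TCA, stained with 0.04% SRB, dye solubilized in 10 mM Tris base, absorbance read at 515 nm.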
A general note: In SRB staining, fixed cells bind dye roughly in proportion to their protein.

The subject of a further test is MDA-MB-231. Briefly: Antiproliferative activity against human MDA-MB-231 cells after 72 hrs by SRB assay. It counts as functional, cell-based. Put shortly: as §1
Test [1] is described as follows: Antiproliferative activity against human KBVIN cells after 72 hrs by SRB assay. Type of test: functional, cell-based. In short, it runs like this:
as §1

Test [2] deals with A549. Briefly: Antiproliferative activity against human A549 cells after 72 hrs by SRB assay. Type of test: functional, cell-based.
Test [3] relates to A549. Briefly: Cell cycle arrest in human A549 cells assessed as accumulation after 24 hrs by propidium iodide staining based flow cytometry. Type of test: functional. In short, it runs like this:
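A549 cells seeded at 75 000 per well 24 h before dosing, then treated 24 h at 1× or 3× the IC50 concentration. DMSO and 20 nM combretastatin A-4 served as controls. Floating plus trypsinized cells pooled, fixed in 70% EtOH overnight at –20 °C, stained with propidium iodide 30 min at 37 °C. DNA content analysed by flow cytometry for G2/M population.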
Background: In flow cytometry, cells or beads pass a laser one at a time.

A word on the IC50: it is the midpoint of a concentration-inhibition curve. The low end stands for greater potency, the high end for weaker potency. For `COc1cc(/C=C2\C(=O)OCC2Cc2ccc3c(c2)OCO3)cc(OC)c1O` (stereo not given), the 50% inhibitory concentration (IC50) in the test on KB (Homo sapiens, KB, 72 h) was 11.5 µM; in the test on MDA-MB-231 (Homo sapiens, MDA-MB-231, 72 h), above 40 µM; in test [1] (Homo sapiens, KBVIN, 72 h), 6.78 µM; with A549 [2] (Homo sapiens, A549, 72 h), 6.17 µM.

For the molecule `COc1cc(/C=C2\C(=O)OCC2Cc2ccc3c(c2)OCO3)cc(OC(=O)CN(C)C)c1OC` (stereo not given) [listing 1 of 3 here], in the test on A549 [3], the Activity result was “Dose-dependent effect”.

In the case of `COc1ccc(/C=C\c2cc(OC)c(OC)c(OC)c2)cc1O`, in the test with A549 [3], the Activity entry is “Dose-dependent effect”.

With `COc1cc(/C=C2\C(=O)OC\C2=C\c2ccc3c(c2)OCO3)cc(OC)c1OC(=O)CN(C)C`, the half-inhibitory concentration (IC50) in the test on KB (Homo sapiens, KB, 72 h) was above 40 µM; in the test on MDA-MB-231 (Homo sapiens, MDA-MB-231, 72 h), above 40 µM; in test [1] (Homo sapiens, KBVIN, 72 h), above 40 µM; in the test on A549 [2] (Homo sapiens, A549, 72 h) it was above 40 µM.

In the case of `COc1cc(/C=C2\C(=O)OCC2Cc2ccc3c(c2)OCO3)cc(OC)c1OC(=O)CN(C)C` (stereo not given) [listing 1 of 2 here], the IC50 with KB (kb) is 8.71 µM; in the test on MDA-MB-231 (mda-mb-231), 9.37 µM; in test [1], 7.06 µM; in the test on A549 [2] (a549) it was 5.93 µM.

As to `COc1cc(/C=C2\C(=O)OC\C2=C\c2ccc3c(c2)OCO3)cc(OC)c1OC(=O)[C@@H](N)Cc1ccccc1`, the 50% inhibitory concentration (IC50) in the test with KB (Homo sapiens, KB, 72 h) is above 40 µM; in the test with MDA-MB-231 (Homo sapiens, MDA-MB-231, 72 h), above 40 µM; in test [1] (Homo sapiens, KBVIN, 72 h) it was above 40 µM; in the test with A549 [2] (Homo sapiens, A549, 72 h), above 40 µM.

Take `COc1cc(/C=C2\C(=O)OC\C2=C\c2ccc3c(c2)OCO3)cc(O)c1OC`: the concentration for half-maximal inhibition (IC50) was 34 µM in the test on KB (Homo sapiens, KB, 72 h); above 40 µM in the test with MDA-MB-231 (Homo sapiens, MDA-MB-231, 72 h); 29 µM in test [1] (Homo sapiens, KBVIN, 72 h); 31.2 µM in the test with A549 [2] (Homo sapiens, A549, 72 h).

With `COc1cc(/C=C2\C(=O)OCC2Cc2ccc3c(c2)OCO3)cc(OC)c1OC` (racemic), the half-inhibitory concentration (IC50) was 9.9 µM with KB (Homo sapiens, KB, 72 h); 5.88 µM in the test on MDA-MB-231 (Homo sapiens, MDA-MB-231, 72 h); 5.51 µM in test [1] (Homo sapiens, KBVIN, 72 h); 5.5 µM in the test on A549 [2] (Homo sapiens, A549, 72 h). The Activity entry in the test on A549 [3] was “Dose-dependent effect”.

With `COc1cc(/C=C2\C(=O)OCC2Cc2ccc3c(c2)OCO3)cc(OC)c1OC(=O)[C@@H](N)Cc1ccccc1` (stereo not given in full), the IC50 with KB (Homo sapiens, KB, 72 h) worked out at 9.2 µM; in the test on MDA-MB-231 (Homo sapiens, MDA-MB-231, 72 h), 9.73 µM; in test [1] (Homo sapiens, KBVIN, 72 h) it was 7.59 µM; with A549 [2] (Homo sapiens, A549, 72 h), 5.97 µM.

Consider `COc1cc(/C=C2\C(=O)OC\C2=C\c2ccc3c(c2)OCO3)cc(OC(=O)[C@@H](N)Cc2ccccc2)c1OC`, for which the concentration for half-maximal inhibition (IC50) was above 40 µM in the test on KB (Homo sapiens, KB, 72 h); above 40 µM in the test with MDA-MB-231 (Homo sapiens, MDA-MB-231, 72 h); above 40 µM in test [1] (Homo sapiens, KBVIN, 72 h); above 40 µM with A549 [2] (Homo sapiens, A549, 72 h).

Take `COc1cc(/C=C2\C(=O)OCC2Cc2ccc3c(c2)OCO3)cc(OC(=O)CN(C)C)c1OC` (stereo not given) [listing 2 of 3 here]: the IC50 in the test with KB (kb) amounted to 5.53 µM; with MDA-MB-231 (mda-mb-231), 8.91 µM; in test [1], 5.34 µM; in the test on A549 [2] (Homo sapiens, A549, 72 h) it was 5.02 µM.

Turning to `Cc1cc(/C=C2\C(=O)OCC2Cc2ccc3c(c2)OCO3)ccc1F` (stereo not given), the IC50 in the test with KB (Homo sapiens, KB, 72 h) amounted to 6.47 µM; with MDA-MB-231 (Homo sapiens, MDA-MB-231, 72 h) it was 8.81 µM; in test [1] (Homo sapiens, KBVIN, 72 h) it was 5.51 µM; in the test on A549 [2] (Homo sapiens, A549, 72 h), 5.72 µM.

With `COc1cc(/C=C2\C(=O)OC\C2=C\c2ccc3c(c2)OCO3)cc(OC)c1O`, the IC50 was above 40 µM in the test with KB (Homo sapiens, KB, 72 h); above 40 µM in the test on MDA-MB-231 (Homo sapiens, MDA-MB-231, 72 h); above 40 µM in test [1] (Homo sapiens, KBVIN, 72 h); above 40 µM in the test with A549 [2] (Homo sapiens, A549, 72 h).

`COc1cc(/C=C2\C(=O)OCC2Cc2ccc3c(c2)OCO3)cc(OC(=O)CN(C)C)c1OC` (stereo not given) [listing 3 of 3 here]: the IC50 with KB (Homo sapiens, KB, 72 h) came to 4.98 µM; in the test with MDA-MB-231 (Homo sapiens, MDA-MB-231, 72 h) it was 9.04 µM; in test [1] (Homo sapiens, KBVIN, 72 h), 4.51 µM; in the test on A549 [2] (a549), 3.32 µM.

On to `COc1cc(/C=C2\C(=O)OC\C2=C\c2ccc3c(c2)OCO3)cc(OC)c1OC`, for which the 50% inhibitory concentration (IC50) was 34 µM in the test on KB (Homo sapiens, KB, 72 h); above 40 µM with MDA-MB-231 (Homo sapiens, MDA-MB-231, 72 h); 28.3 µM in test [1] (Homo sapiens, KBVIN, 72 h); 35.2 µM in the test on A549 [2] (Homo sapiens, A549, 72 h).

Turning to `COc1cc(/C=C2\C(=O)OCC2Cc2ccc3c(c2)OCO3)cc(OC(=O)[C@@H](N)Cc2ccccc2)c1OC` (stereo not given in full), the half-maximal inhibitory concentration (IC50) was determined as 5.4 µM with KB (Homo sapiens, KB, 72 h); 8.8 µM in the test on MDA-MB-231 (Homo sapiens, MDA-MB-231, 72 h); 4.95 µM in test [1] (Homo sapiens, KBVIN, 72 h); 4.8 µM with A549 [2] (Homo sapiens, A549, 72 h).

As to `Cc1cc(/C=C2\C(=O)OC\C2=C\c2ccc3c(c2)OCO3)ccc1F`, the half-maximal inhibitory concentration (IC50) in the test with KB (Homo sapiens, KB, 72 h) is above 40 µM; in the test with MDA-MB-231 (Homo sapiens, MDA-MB-231, 72 h) it was above 40 µM; in test [1] (Homo sapiens, KBVIN, 72 h), above 40 µM; with A549 [2] (Homo sapiens, A549, 72 h), above 40 µM.

In the case of `COc1cc(/C=C2\C(=O)OCC2Cc2ccc3c(c2)OCO3)cc(OC)c1OC(=O)CN(C)C` (stereo not given) [listing 2 of 2 here], the IC50 was found to be 18.1 µM with KB (kb); 29 µM in the test with MDA-MB-231 (mda-mb-231); 17.6 µM in test [1]; 6.15 µM in the test on A549 [2] (Homo sapiens, A549, 72 h).

For `COc1cc(/C=C2\C(=O)OC\C2=C\c2ccc3c(c2)OCO3)cc(OC(=O)CN(C)C)c1OC`, the IC50 was above 40 µM in the test on KB (Homo sapiens, KB, 72 h); above 40 µM in the test with MDA-MB-231 (Homo sapiens, MDA-MB-231, 72 h); above 40 µM in test [1] (Homo sapiens, KBVIN, 72 h); above 40 µM in the test on A549 [2] (Homo sapiens, A549, 72 h).

As to `COc1cc(/C=C2\C(=O)OCC2Cc2ccc3c(c2)OCO3)cc(O)c1OC` (stereo not given), the IC50 stood at 5.18 µM with KB (Homo sapiens, KB, 72 h); 8.55 µM with MDA-MB-231 (Homo sapiens, MDA-MB-231, 72 h); 4.84 µM in test [1] (Homo sapiens, KBVIN, 72 h); 4.32 µM with A549 [2] (Homo sapiens, A549, 72 h).
